Test results reported in ChEMBL document CHEMBL5376013, “Design, synthesis and biological evaluation of novel morpholinopyrimidine-5-carbonitrile derivatives as dual PI3K/mTOR inhibitors” (RSC Med Chem, 2024).

Key:
Assay type in all cases: functional
Conditions in all cases: read-out: GI
CCRF-CEM = assay: Antitumor activity against human CCRF-CEM cells assessed as growth inhibition at 10 uM relative to control
Method in brief: (§1)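 After drug addition, plates were incubated 48 h at 37 °C under 5% CO2. Adherent cells were fixed with cold TCA (10% final, 60 min, 4 °C) and suspension cells with 16% final TCA. Staining used 0.4% SRB in 1% acetic acid, solubilized in 10 mM trizma, read at A515. Percent growth was calculated from time-zero, control and treated absorbances.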

HL-60 = assay: Antitumor activity against human HL-60 cells assessed as growth inhibition at 10 uM relative to control; method in brief: as §1
K562 = assay: Antitumor activity against human K562 cells assessed as growth inhibition at 10 uM relative to control; method in brief: as §1
MOLT-4 = assay: Antitumor activity against human MOLT-4 cells assessed as growth inhibition at 10 uM relative to control; method in brief: as §1
RPMI-8226 = assay: Antitumor activity against human RPMI-8226 cells assessed as growth inhibition at 10 uM relative to control; method in brief: as §1
SR = assay: Antitumor activity against human SR cells assessed as growth inhibition at 10 uM relative to control
Method in brief: (§2)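 Drug exposure 48 h at 37 °C, 5% CO2. Adherent cells fixed with cold TCA (10% final), suspension cells with TCA (16% final). Stained with 0.4% SRB in 1% acetic acid, dissolved in 10 mM Tris, A515. Growth relative to time-zero and untreated control.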

A549 = assay: Antitumor activity against human A549 cells assessed as growth inhibition at 10 uM relative to control; method in brief: as §1
HOP-62 = assay: Antitumor activity against human HOP-62 cells assessed as growth inhibition at 10 uM relative to control; method in brief: as §1
HOP-92 = assay: Antitumor activity against human HOP-92 cells assessed as growth inhibition at 10 uM relative to control; method in brief: as §1
NCI-H226 = assay: Antitumor activity against human NCI-H226 cells assessed as growth inhibition at 10 uM relative to control; method in brief: as §1
NCI-H23 = assay: Antitumor activity against human NCI-H23 cells assessed as growth inhibition at 10 uM relative to control; method in brief: as §1
NCI-H522 = assay: Antitumor activity against human NCI-H522 cells assessed as growth inhibition at 10 uM relative to control; method in brief: as §1
COLO 205 = assay: Antitumor activity against human COLO 205 cells assessed as growth inhibition at 10 uM relative to control; method in brief: as §1
HCT-116 = assay: Antitumor activity against human HCT-116 cells assessed as growth inhibition at 10 uM relative to control; method in brief: as §1
HCT-15 = assay: Antitumor activity against human HCT-15 cells assessed as growth inhibition at 10 uM relative to control; method in brief: as §1
HT-29 = assay: Antitumor activity against human HT-29 cells assessed as growth inhibition at 10 uM relative to control; method in brief: as §1
SW-620 = assay: Antitumor activity against human SW-620 cells assessed as growth inhibition at 10 uM relative to control; method in brief: as §2
SF-268 = assay: Antitumor activity against human SF-268 cells assessed as growth inhibition at 10 uM relative to control; method in brief: as §1
SF-295 = assay: Antitumor activity against human SF-295 cells assessed as growth inhibition at 10 uM relative to control; method in brief: as §1
SF-539 = assay: Antitumor activity against human SF-539 cells assessed as growth inhibition at 10 uM relative to control; method in brief: as §1
SNB-75 = assay: Antitumor activity against human SNB-75 cells assessed as growth inhibition at 10 uM relative to control; method in brief: as §2
U-251 = assay: Antitumor activity against human U-251 cells assessed as growth inhibition at 10 uM relative to control; method in brief: as §2
LOX IMVI = assay: Antitumor activity against human LOX IMVI cells assessed as growth inhibition at 10 uM relative to control; method in brief: as §1
Malme-3M = assay: Antitumor activity against human Malme-3M cells assessed as growth inhibition at 10 uM relative to control; method in brief: as §1
MDA-MB-435 = assay: Antitumor activity against human MDA-MB-435 cells assessed as growth inhibition at 10 uM relative to control; method in brief: as §1
SK-MEL-2 = assay: Antitumor activity against human SK-MEL-2 cells assessed as growth inhibition at 10 uM relative to control; method in brief: as §1
SK-MEL-5 = assay: Antitumor activity against human SK-MEL-5 cells assessed as growth inhibition at 10 uM relative to control; method in brief: as §2
UACC-62 = assay: Antitumor activity against human UACC-62 cells assessed as growth inhibition at 10 uM relative to control; method in brief: as §2
IGROV-1 = assay: Antitumor activity against human IGROV-1 cells assessed as growth inhibition at 10 uM relative to control; method in brief: as §1
OVCAR-8 = assay: Antitumor activity against human OVCAR-8 cells assessed as growth inhibition at 10 uM relative to control; method in brief: as §1
NCI/ADR-RES = assay: Antitumor activity against human NCI-ADR-RES cells assessed as growth inhibition at 10 uM relative to control; method in brief: as §1
SK-OV-3 = assay: Antitumor activity against human SK-OV-3 cells assessed as growth inhibition at 10 uM relative to control; method in brief: as §2
786-0 = assay: Antitumor activity against human 786-0 cells assessed as growth inhibition at 10 uM relative to control; method in brief: as §1
A498 = assay: Antitumor activity against human A498 cells assessed as growth inhibition at 10 uM relative to control; method in brief: as §1
ACHN = assay: Antitumor activity against human ACHN cells assessed as growth inhibition at 10 uM relative to control; method in brief: as §1
CAKI-1 = assay: Antitumor activity against human CAKI-1 cells assessed as growth inhibition at 10 uM relative to control; method in brief: as §1
RXF 393 = assay: Antitumor activity against human RXF 393 cells assessed as growth inhibition at 10 uM relative to control; method in brief: as §1
SN12C = assay: Antitumor activity against human SN12C cells assessed as growth inhibition at 10 uM relative to control; method in brief: as §2
TK-10 = assay: Antitumor activity against human TK-10 cells assessed as growth inhibition at 10 uM relative to control; method in brief: as §2
UO-31 = assay: Antitumor activity against human UO-31 cells assessed as growth inhibition at 10 uM relative to control; method in brief: as §2
DU-145 = assay: Antitumor activity against human DU-145 cells assessed as growth inhibition at 10 uM relative to control; method in brief: as §1
MCF7 = assay: Antitumor activity against human MCF7 cells assessed as growth inhibition at 10 uM relative to control; method in brief: as §1
MDA-MB-231 = assay: Antitumor activity against human MDA-MB-231 cells assessed as growth inhibition at 10 uM relative to control; method in brief: as §1
Hs-578T = assay: Antitumor activity against human Hs-578T cells assessed as growth inhibition at 10 uM relative to control; method in brief: as §1
T47D = assay: Antitumor activity against human T47D cells assessed as growth inhibition at 10 uM relative to control; method in brief: as §2
MDA-MB-468 = assay: Antitumor activity against human MDA-MB-468 cells assessed as growth inhibition at 10 uM relative to control; method in brief: as §1

## CC1=NN(c2nc(-c3ccc(Cl)cc3)c(C#N)c(N3CCOCC3)n2)C(=O)C1
CCRF-CEM
  inhibition of growth at 10 µM: 14.1%
HL-60
  inhibition of growth at 10 µM: 18.2%
K562
  inhibition of growth at 10 µM: < 1%
MOLT-4
  inhibition of growth at 10 µM: < 1%
RPMI-8226
  inhibition of growth at 10 µM: 42.9%
SR
  inhibition of growth at 10 µM: < 1%
A549
  inhibition of growth at 10 µM: < 1%
HOP-62
  inhibition of growth at 10 µM: 12.6%
HOP-92
  inhibition of growth at 10 µM: 93.7%
NCI-H226
  inhibition of growth at 10 µM: 10.2%
NCI-H23
  inhibition of growth at 10 µM: 19.3%
NCI-H522
  inhibition of growth at 10 µM: 21.1%
COLO 205
  inhibition of growth at 10 µM: < 1%
HCT-116
  inhibition of growth at 10 µM: < 1%
HCT-15
  inhibition of growth at 10 µM: 10.3%
HT-29
  inhibition of growth at 10 µM: < 1%
SW-620
  inhibition of growth at 10 µM: 14.8%
SF-268
  inhibition of growth at 10 µM: < 1%
SF-295
  inhibition of growth at 10 µM: < 1%
SF-539
  inhibition of growth at 10 µM: < 1%
SNB-75
  inhibition of growth at 10 µM: 43.5%
U-251
  inhibition of growth at 10 µM: < 1%
LOX IMVI
  inhibition of growth at 10 µM: 24.5%
Malme-3M
  inhibition of growth at 10 µM: < 1%
MDA-MB-435
  inhibition of growth at 10 µM: 12.2%
SK-MEL-2
  inhibition of growth at 10 µM: 12.9%
SK-MEL-5
  inhibition of growth at 10 µM: < 1%
UACC-62
  inhibition of growth at 10 µM: 21%
IGROV-1
  inhibition of growth at 10 µM: 19%
OVCAR-8
  inhibition of growth at 10 µM: < 1%
NCI/ADR-RES
  inhibition of growth at 10 µM: < 1%
SK-OV-3
  inhibition of growth at 10 µM: 13.4%
786-0
  inhibition of growth at 10 µM: 13.4%
A498
  inhibition of growth at 10 µM: 42%
ACHN
  inhibition of growth at 10 µM: 26.4%
CAKI-1
  inhibition of growth at 10 µM: 29.9%
RXF 393
  inhibition of growth at 10 µM: 56.6%
SN12C
  inhibition of growth at 10 µM: 112%
TK-10
  inhibition of growth at 10 µM: < 1%
UO-31
  inhibition of growth at 10 µM: 28.1%
DU-145
  inhibition of growth at 10 µM: < 1%
MCF7
  inhibition of growth at 10 µM: 1%
MDA-MB-231
  inhibition of growth at 10 µM: < 1%
Hs-578T
  inhibition of growth at 10 µM: 45.4%
T47D
  inhibition of growth at 10 µM: < 1%
MDA-MB-468
  inhibition of growth at 10 µM: < 1%

## N#Cc1c(-c2ccc(Cl)cc2)nc(N/N=C/c2cccc([N+](=O)[O-])c2)nc1N1CCOCC1
CCRF-CEM
  inhibition of growth at 10 µM: 25.3%
HL-60
  inhibition of growth at 10 µM: 13.5%
K562
  inhibition of growth at 10 µM: 33.6%
MOLT-4
  inhibition of growth at 10 µM: 36.6%
RPMI-8226
  inhibition of growth at 10 µM: 43.4%
SR
  inhibition of growth at 10 µM: 42.5%
A549
  inhibition of growth at 10 µM: 27.2%
HOP-62
  inhibition of growth at 10 µM: < 1%
HOP-92
  inhibition of growth at 10 µM: 28.7%
NCI-H226
  inhibition of growth at 10 µM: 28.7%
NCI-H23
  inhibition of growth at 10 µM: < 1%
NCI-H522
  inhibition of growth at 10 µM: 24.1%
COLO 205
  inhibition of growth at 10 µM: 14.6%
HCT-116
  inhibition of growth at 10 µM: 20.1%
HCT-15
  inhibition of growth at 10 µM: 23%
HT-29
  inhibition of growth at 10 µM: < 1%
SW-620
  inhibition of growth at 10 µM: < 1%
SF-268
  inhibition of growth at 10 µM: 12.3%
SF-295
  inhibition of growth at 10 µM: < 1%
SF-539
  inhibition of growth at 10 µM: 17.7%
SNB-75
  inhibition of growth at 10 µM: 33.4%
U-251
  inhibition of growth at 10 µM: 40.1%
LOX IMVI
  inhibition of growth at 10 µM: 26%
Malme-3M
  inhibition of growth at 10 µM: < 1%
MDA-MB-435
  inhibition of growth at 10 µM: 12.1%
SK-MEL-2
  inhibition of growth at 10 µM: 10.4%
SK-MEL-5
  inhibition of growth at 10 µM: 14.9%
UACC-62
  inhibition of growth at 10 µM: 27.6%
IGROV-1
  inhibition of growth at 10 µM: 28.1%
OVCAR-8
  inhibition of growth at 10 µM: 12.5%
NCI/ADR-RES
  inhibition of growth at 10 µM: 17.5%
SK-OV-3
  inhibition of growth at 10 µM: 11.1%
786-0
  inhibition of growth at 10 µM: 13.2%
A498
  inhibition of growth at 10 µM: 47.5%
ACHN
  inhibition of growth at 10 µM: 21.3%
CAKI-1
  inhibition of growth at 10 µM: 28.1%
RXF 393
  inhibition of growth at 10 µM: 56.6%
SN12C
  inhibition of growth at 10 µM: 10.6%
TK-10
  inhibition of growth at 10 µM: 25.6%
UO-31
  inhibition of growth at 10 µM: 65.1%
DU-145
  inhibition of growth at 10 µM: 13.1%
MCF7
  inhibition of growth at 10 µM: < 25.6%
MDA-MB-231
  inhibition of growth at 10 µM: 17.6%
Hs-578T
  inhibition of growth at 10 µM: < 1%
T47D
  inhibition of growth at 10 µM: 42%
MDA-MB-468
  inhibition of growth at 10 µM: 26.1%
